We go through 6 molecules from ChEMBL document CHEMBL1165983, “Regio- and stereospecific synthesis of mono-beta-d-glucuronic acid derivatives of combretastatin A-1” (J Nat Prod, 2010).

For one test, the system named is NCI-H460. As to the kind of experiment: Cytotoxicity against human NCI-H460 cells by SRB assay. It counts as functional. On the technique in general: The SRB assay estimates cell density from bound dye.
A further test relates to SK-OV-3. As to the kind of experiment: Cytotoxicity against human SKOV3 cells by SRB assay. It counts as functional.
The subject of a further test is DU-145. As to the kind of experiment: Cytotoxicity against human DU145 cells by SRB assay. The format is functional.
The nature of test [1]: Inhibition of bovine brain tubulin assembly after 20 mins. Set-up: species or system Bos taurus. In short, it runs like this:
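Bovine brain tubulin (10 µM) was preincubated with varying compound concentrations in glutamate buffer at 30 °C and then cooled to 0 °C. GTP was added, and the mixtures were warmed to 30 °C in a recording spectrophotometer. Assembly was followed turbidimetrically.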

SMILES strings stand for the structures.

Usually GI50 stands for the concentration giving 50% growth inhibition. On to `COc1ccc(/C=C/c2cc(OC)c(OC)c(OC)c2)c(O[C@@H]2O[C@H](C(=O)O)[C@@H](O)[C@H](O)[C@H]2O)c1O`, for which the results for the GI50 in the test on NCI-H460, in the test with SK-OV-3 and in the test on DU-145 were 26 µM, 30 µM and > 88 µM, respectively.
The matching figures for `COc1cc(/C=C\c2ccc(OC)c(O[C@@H]3O[C@H](C(=O)O)[C@@H](O)[C@H](O)[C@H]3O)c2O)cc(OC)c1OC`: 1.8 µM, 2.1 µM and 3.3 µM.
Consider `COc1cc(/C=C/c2ccc(OC)c(O[C@@H]3O[C@H](C(=O)O)[C@@H](O)[C@H](O)[C@H]3O)c2O)cc(OC)c1OC`, for which the GI50 in the test with NCI-H460 is 26 µM; in the test on SK-OV-3 it was > 85 µM; with DU-145, > 98 µM.
The matching figures for `COc1ccc(/C=C\c2cc(OC)c(OC)c(OC)c2)c(O[C@@H]2O[C@H](C(=O)O)[C@@H](O)[C@H](O)[C@H]2O)c1O`: 3 µM, 2.3 µM and 4.4 µM.
With `COc1ccc(/C=C\c2cc(OC)c(OC)c(OC)c2)cc1O` [COMBRETASTATIN A4], halving of growth in the test with DU-145 (GI50) required 0.001 µM.
Broadly, the IC50 is the concentration that inhibits the measured activity by half. As for `COc1ccc(/C=C\c2cc(OC)c(OC)c(OC)c2)c(O)c1O` [COMBRETASTATIN A-1], the IC50 in test [1] worked out at 1.1 µM. The GI50 in the test with NCI-H460 came to 0.046 µM; in the test with DU-145 it was 0.013 µM.
